Assay results taken from ChEMBL document CHEMBL1130233, “N6-cyclopentyl-3'-substituted-xylofuranosyladenosines: a new class of non-xanthine adenosine A1 receptor antagonists” (J Med Chem, 1997).

Columns and labels:
Adenosine receptor A2a = Adenosine receptor A2a (Rattus norvegicus, UniProt P30543); test: Affinity for adenosine A2a receptor was determined on rat striatal membrane using [3H]-CGS- 21680 as radioligand; design: species or system Striatum
Procedure, shortened: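 Rat striatal membranes were used for displacement of [3H]CGS 21680 as radioligand, and Ki values were derived from the displacement data. There were three or four independent experiments, each performed in duplicate.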

[1] = molecular target: T1, Adenosine receptor A1 (Rattus norvegicus) (UniProt P25099); test: GTP shift ratio of the apparent Ki values in the presence and absence of GTP.
T1 sequence (whole entry): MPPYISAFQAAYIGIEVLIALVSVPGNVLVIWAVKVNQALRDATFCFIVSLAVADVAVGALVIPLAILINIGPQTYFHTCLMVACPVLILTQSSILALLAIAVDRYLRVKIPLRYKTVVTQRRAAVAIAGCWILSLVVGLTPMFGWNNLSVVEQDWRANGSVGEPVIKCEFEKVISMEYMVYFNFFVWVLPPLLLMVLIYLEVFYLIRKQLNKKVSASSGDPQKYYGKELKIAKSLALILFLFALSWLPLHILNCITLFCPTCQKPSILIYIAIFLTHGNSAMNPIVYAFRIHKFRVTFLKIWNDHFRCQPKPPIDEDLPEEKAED
Procedure, shortened: (§1)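 Rat cerebral cortex membranes were used for displacement of the tritiated antagonist [3H]DPCPX. Assays were run with and without 1 mM GTP, and Ki values were derived from the displacement data. GTP shift is the apparent Ki with GTP divided by the apparent Ki without GTP. There were three or four independent experiments, each in duplicate.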

Adenosine receptor A1 [2] = molecular target: T2, Adenosine receptor A1 (Rattus norvegicus, UniProt P25099); test: Affinity for adenosine A1 receptor was determined, in the absence of GTP in rat cortical membrane.; assay type: cell membranes
T2 sequence (P25099 whole entry): T1 sequence (whole entry)
Procedure, shortened: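 Rat cerebral cortex membranes were used for displacement of the tritiated antagonist [3H]DPCPX. GTP shift is the apparent Ki with GTP divided by the apparent Ki without GTP. There were three or four independent experiments, each in duplicate.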

Adenosine receptor A1 [3] = molecular target: T2, Adenosine receptor A1; test: Affinity for adenosine A1 receptor was determined, in the presence of GTP in rat brain cortex; assay type: tissue-based; procedure, shortened: as §1
[4] = molecular target: Adenosine receptor A2a (Rattus norvegicus) (UniProt P30543); test: Affinity for adenosine A2a receptor of rat striatal membrane using [3H]-CGS- 21680 at 10e-5 M
Procedure, shortened: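 On rat striatal membranes with [3H]CGS 21680 as radioligand, the value is the percentage of radioligand still bound to the receptor in the presence of 10⁻⁵ M test ligand.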

Adenosine receptor A2a, sequence (P30543 whole entry): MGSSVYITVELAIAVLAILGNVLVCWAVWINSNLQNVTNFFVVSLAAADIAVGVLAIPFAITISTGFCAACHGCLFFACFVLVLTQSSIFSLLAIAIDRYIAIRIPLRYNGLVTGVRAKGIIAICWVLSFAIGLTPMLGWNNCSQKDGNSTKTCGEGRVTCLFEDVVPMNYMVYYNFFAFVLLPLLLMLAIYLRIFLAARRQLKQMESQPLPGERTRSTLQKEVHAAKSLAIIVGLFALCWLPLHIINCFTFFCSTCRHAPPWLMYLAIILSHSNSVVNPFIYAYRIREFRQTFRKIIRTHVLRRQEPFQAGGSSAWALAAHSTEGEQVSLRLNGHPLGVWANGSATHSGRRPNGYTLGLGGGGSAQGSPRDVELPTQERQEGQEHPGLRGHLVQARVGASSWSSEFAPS
Adenosine receptor A2a (Rattus norvegicus), sequence (P30543 whole entry): as above

Ki (Adenosine receptor A2a) [nM]	Ratio [1]	Ki (Adenosine receptor A1 [2]) [nM]	Ki (Adenosine receptor A1 [3]) [nM]	percent radioligand bound [4] [%]	SMILES
2020	0.73	–	–	–	O=C(N[C@H]1C(CO)O[C@@H](n2cnc3c(NC4CCCC4)ncnc32)[C@@H]1O)c1ccc(Cl)c(Cl)c1 (single isomer, unassigned)
2760	0.8	–	–	–	O=C(N[C@H]1C(CO)O[C@@H](n2cnc3c(NC4CCCC4)ncnc32)[C@@H]1O)c1ccccc1 (single isomer, unassigned)
7940	0.99	370	350	–	O=C(CCc1ccccc1)N[C@H]1C(CO)O[C@@H](n2cnc3c(NC4CCCC4)ncnc32)[C@@H]1O (single isomer, unassigned)
–	0.95	850	770	50	O=C(Cc1ccccc1)N[C@H]1C(CO)OC(n2cnc3c(NC4CCCC4)ncnc32)C1O (stereo partly drawn)
1770	0.75	3590	2680	–	Nc1ncnc2c1ncn2[C@@H]1OC(CO)[C@H](NC(=O)CCCC2CCCCC2)[C@H]1O (single isomer, unassigned)
580	0.87	110	81	–	O=C(N[C@H]1C(CO)O[C@@H](n2cnc3c(NC4CCCC4)ncnc32)[C@@H]1O)c1ccc(Cl)cc1 (single isomer, unassigned)
770	0.77	200	130	–	COc1ccc(C(=O)N[C@H]2C(CO)OC(n3cnc4c(NC5CCCC5)ncnc43)C2O)cc1 (stereo partly drawn)
–	0.8	190	150	74	O=C(CCCC1CCCCC1)N[C@H]1C(CO)OC(n2cnc3c(NC4CCCC4)ncnc32)C1O (stereo partly drawn)
650	0.94	130	100	–	O=C(CCCc1ccccc1)N[C@H]1C(CO)O[C@@H](n2cnc3c(NC4CCCC4)ncnc32)[C@@H]1O (single isomer, unassigned)
–	2.1	–	–	–	Nc1ncnc2c1ncn2[C@@H]1O[C@H](CO)C[C@H]1O
2470	1.1	10900	11100	–	Nc1ncnc2c1ncn2[C@@H]1OC(CO)[C@H](NC(=O)c2ccccc2)[C@H]1O (single isomer, unassigned)
3680	0.73	–	–	–	Cc1ccc(C(=O)N[C@H]2C(CO)O[C@@H](n3cnc4c(NC5CCCC5)ncnc43)[C@@H]2O)cc1C (single isomer, unassigned)
790	0.84	83	68	–	Cc1ccc(C(=O)N[C@H]2C(CO)OC(n3cnc4c(NC5CCCC5)ncnc43)C2O)cc1 (stereo partly drawn)
–	4.3	–	–	–	OC[C@@H]1C[C@@H](O)[C@H](n2cnc3c(NC4CCCC4)ncnc32)O1
2410	1.4	8470	11200	–	[N-]=[N+]=N[C@@H]1[C@@H](O)[C@H](n2cnc3c(NC4CCCC4)ncnc32)O[C@@H]1CO
4660	0.73	7840	5740	–	Nc1ncnc2c1ncn2C1OC(CO)[C@H](NC(=O)CCCCc2ccccc2)C1O (stereo partly drawn)
4230	0.83	240	200	–	O=C(CCCCc1ccccc1)N[C@H]1C(CO)O[C@@H](n2cnc3c(NC4CCCC4)ncnc32)[C@@H]1O (single isomer, unassigned)
6850	0.91	820	740	–	O=C(N[C@H]1C(CO)O[C@@H](n2cnc3c(NC4CCCC4)ncnc32)[C@@H]1O)c1ccc([N+](=O)[O-])cc1 (single isomer, unassigned)
11800	0.74	–	12600	–	Nc1ncnc2c1ncn2[C@@H]1OC(CO)[C@H](NC(=O)CCOc2ccccc2)[C@H]1O (single isomer, unassigned)
